In paper PMC9948766 (Science translational medicine, 2022):
Like-named read-outs stand apart in the source and are kept apart here.

What was measured:
[1] = tested on: atraumatic rat model of shoulder arthrofibrosis; assay: Histological assessment of rat shoulder joints; type: in vivo, Sprague Dawley rats
Summary of the method: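 Female Sprague Dawley rats with contracted shoulders receiving intraarticular doses (repeated 2 μg/kg injections or saline; or single 10 μg/kg microparticles or unloaded particles at equivalent PLGA mass) from remobilization. Joints fixed and decalcified at 14 or 56 days; coronal sections stained with H&E, Masson's Trichrome, Safranin O. Immune activation scored on H&E; axillary pouch thickness measured; n=5; mean ± STDev; ANOVA.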

[2] = tested on: mouse models of myocardial infarction; settings: cited from earlier work
[3] = Pharmacokinetics and biodistribution of ^125I-RLX after intraarticular injection; design: species or system Sprague Dawley rats; settings: rat, in vivo
[4] = Circular dichroism of RLX secondary structure; type: physicochemical
[5] = cited from earlier work
[6] = humans, intravenous injection; cited from earlier work

- inflammatory infiltrate, histological scoring ([1]; 14 days post-treatment, n=5): negligible inflammation
- inflammatory infiltrate, histological scoring ([1]; 56 days post-treatment, n=5): negligible inflammation
- CL [3]: 20.6 (15.1, 31.8) (mL/kg)·hr
- average plasma exposure, Cavg [3]: 2.05 ng/mL/h
- clearance at the time of dose re-administration [3]: > 99%
- maximum plasma exposure, Cmax [3]: 16 ng/mL
- t1/2-α [3]: 0.954 (0.852, 1.15) h
- t1/2-α (effective synovial half-life) [3]: 0.305 (0.280, 0.346) h
Substance: human relaxin-2 [RLX]
- joint architecture ([1]; 56 days after remobilization, H&E, Masson's Trichrome): restored delineation of the humeral head and glenoid surface, absence of fibrotic adhesions
- synovial membrane thickness in the axillary pouch ([1]; 56 days, n=5): restoration to baseline values
- bioactive average plasma exposure concentration, Cavg [2]: 20 to 40 ng/mL
- alpha helical structure (CD) after encapsulation processing ([4]; after organic solvents, mechanical and thermal forces of encapsulation): maintenance of the alpha helical structure
- alpha helical structure (CD, negative peaks at 208 and 222 nm) after extended incubation ([4]; long-term incubation at 37 °C): maintenance of the alpha helical structure
- toxicological profile ([5]; acute heart failure, 30 μg/kg/day continuous IV infusion over 48 hr): favorable toxicological profile
- toxicological profile ([5]; induction of labor, 75μg/kg/day continuous IV infusion over 24 hr): favorable toxicological profile
- half-life [6]: 1.6 h
